According to ChEMBL document CHEMBL4613272, “Anti-HIV-Active Nucleoside Triphosphate Prodrugs” (J Med Chem, 2020):

Columns and labels:
[1] = Half life in pH 7.3 phosphate buffered saline by HPLC analysis; format: physicochemical
In short: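 Prodrug from 50 mM DMSO-d6 stock diluted to 1.9 mM with water/DMSO-d6. Reaction started by adding phosphate buffer (50 mM stock, pH 7.3). Products followed by analytical RP18 HPLC with TBAA or TEAA buffer/acetonitrile gradient.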

[2] = system: Human immunodeficiency virus 2; assay: Antiviral activity against HIV2 ROD infected in thymidine kinase-deficient human CEM cells assessed as inhibition of virus-induced giant cell formation measured after 4 to 5 days by microscopic analysis; settings: Human immunodeficiency virus 2, ISOLATE ROD, CCRF-CEM
[3] = Cytotoxicity against human CEM cells assessed as reduction in cell proliferation; format: cell-based; settings: CEM cells (CCRF-CEM)
In short: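 CC50 is the compound concentration inhibiting CEM CD4+ T-cell proliferation by 50%. Mean ± SD of n=2-3 independent experiments.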

[4] = Selectivity index, ratio of CC50 for human CEM cells to EC50 for HIV1 HE infected in human CEM/0 cells; settings: CEM cells (CC50) and HIV1 HE infected CEM/0 cells (EC50)
[5] = system: Human immunodeficiency virus 2; assay: Antiviral activity against HIV2 ROD infected in human CEM/0 cells assessed as inhibition of virus-induced giant cell formation measured after 4 to 5 days by microscopic analysis; settings: Human immunodeficiency virus 2, ISOLATE ROD, CCRF-CEM
[6] = system: Human immunodeficiency virus 1; assay: Antiviral activity against HIV1 HE infected in human CEM/0 cells assessed as inhibition of virus-induced giant cell formation measured after 4 to 5 days by microscopic analysis; settings: Human immunodeficiency virus 1, HE, CCRF-CEM
[7] = Prodrug conversion in pH 7.3 phosphate buffered saline assessed as pig liver esterase-mediated d4TTP formation by HPLC analysis; format: ADME, Sus scrofa; settings: in vitro
In short: (§1)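 Prodrug diluted from 50 mM DMSO stock through a 6.0 mM intermediate into DMSO/50 mM PBS pH 7.3. Started with pig liver esterase (3 mg/mL solution in PBS) and shaken at 37 °C, 800 rpm. Aliquots quenched in MeOH at intervals, filtered, stored in liquid nitrogen and analysed by RP18 HPLC.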

[8] = Half life in pH 7.3 phosphate buffered saline in presence of pig liver esterase by HPLC analysis; format: ADME, Sus scrofa; in short: as §1
[9] = Half life in human CEM/0 cell extracts by HPLC analysis; format: ADME, CCRF-CEM
In short: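 Cell extract prepared from CEM cells grown in RPMI-1640-based medium to ~3·10^6 cells/mL. Cells washed twice in cold PBS, resuspended at 10^8 cells/mL, sonicated, cleared at 10,000 rpm and stored at -80 °C. Prodrug at 6.0 mM hydrolysis solution in DMSO-d6 mixed with water and extract at 37 °C over time. Samples iced, sonicated and centrifuged; supernatant analysed by RP18 HPLC. t1/2 calculated as for chemical hydrolysis.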

| SMILES | half-life [1] [days] | EC50 [2] [nM] | EC50 [5] [nM] | EC50 [6] [nM] | Drug metabolism [7] | half-life [8] [min] | half-life [9] [min] | CC50 [3] [µM] | selectivity ratio [4] |
| --- | --- | --- | --- | --- | --- | --- | --- | --- | --- |
| CCCCCCCCCCCCCCCCOC(=O)Oc1ccc(COP(=O)(OCc2ccc(OC(=O)CCCCCC)cc2)OP(=O)(O)OP(=O)(O)OC[C@@H]2C=C[C@H](n3cc(C)c(=O)[nH]c3=O)O2)cc1.N.N (stereo partly specified) | 3.71 | – | – | – | – | – | – | – | – |
| CCCCCCCCCCCCCCCCCCOC(=O)Oc1ccc(COP(=O)(OCc2ccc(OC(=O)OCCCC)cc2)OP(=O)(O)OP(=O)(O)OC[C@@H]2C=C[C@H](n3cc(C)c(=O)[nH]c3=O)O2)cc1.N.N (stereo partly specified) | 4.62 | – | – | – | – | – | – | – | – |
| CCCCCCOC(=O)Oc1ccc(COP(=O)(O)OP(=O)(O)OP(=O)(O)OC[C@@H]2C=C[C@H](n3cc(C)c(=O)[nH]c3=O)O2)cc1.N.N.N | 22.7 | – | – | – | – | – | – | – | – |
| CCCCCCCCCCCCCCCCOC(=O)Oc1ccc(COP(=O)(OCc2ccc(OC(=O)CCCCCCCC)cc2)OP(=O)(O)OP(=O)(O)OC[C@@H]2C=C[C@H](n3cc(C)c(=O)[nH]c3=O)O2)cc1.N.N (stereo partly specified) | 3.75 | – | – | – | Metabolite_Detected | 828 | 384 | – | – |
| CCCCCCCCCCCCCCCCCCOC(=O)Oc1ccc(COP(=O)(OCc2ccc(OC(=O)CCCC)cc2)OP(=O)(O)OP(=O)(O)OC[C@@H]2C=C[C@H](n3cc(C)c(=O)[nH]c3=O)O2)cc1.N.N (stereo partly specified) | 3.08 | 560 | 25 | 55 | – | – | – | 58 | 1050 |
| CCCCCCCCCCCCCCCCOC(=O)Oc1ccc(COP(=O)(OCCC#N)OP(=O)(O)OP(=O)(O)OC[C@@H]2C=C[C@H](n3cc(C)c(=O)[nH]c3=O)O2)cc1.N.N (stereo partly specified) | 2.33 | 3260 | 300 | 530 | – | – | – | 53 | 100 |
| CCCCCCCCCOC(=O)Oc1ccc(COP(=O)(OCc2ccc(OC(=O)OCCCCCCCCC)cc2)OP(=O)(O)OP(=O)(O)OC[C@@H]2C=C[C@H](n3cc(C)c(=O)[nH]c3=O)O2)cc1.N.N | 4.21 | 230 | 90 | 340 | – | – | – | 34 | 100 |
| CCCCCCCCCCCCCCCCOC(=O)Oc1ccc(COP(=O)(OCc2ccc(OC(=O)CCCCCCCCC)cc2)OP(=O)(O)OP(=O)(O)OC[C@@H]2C=C[C@H](n3cc(C)c(=O)[nH]c3=O)O2)cc1.N.N (stereo partly specified) | 3.54 | 240 | 78 | 160 | – | – | – | 16 | 100 |
| CCCCCCCCCCCCOC(=O)Oc1ccc(COP(=O)(O)OP(=O)(O)OP(=O)(O)OC[C@@H]2C=C[C@H](n3cc(C)c(=O)[nH]c3=O)O2)cc1.N.N.N | 26 | 1980 | 250 | 330 | – | – | – | > 100 | > 303 |
| CCCCCCCCCCCCOC(=O)Oc1ccc(COP(=O)(OCCC#N)OP(=O)(O)OP(=O)(O)OC[C@@H]2C=C[C@H](n3cc(C)c(=O)[nH]c3=O)O2)cc1.N.N (stereo partly specified) | 1.25 | 2480 | 230 | 470 | – | – | – | > 100 | > 212 |
| CCCCCCCCCCCCCCOC(=O)Oc1ccc(COP(=O)(OCc2ccc(OC(=O)CCCC)cc2)OP(=O)(O)OP(=O)(O)OC[C@@H]2C=C[C@H](n3cc(C)c(=O)[nH]c3=O)O2)cc1.N.N (stereo partly specified) | 2.88 | – | – | – | – | – | – | – | – |
| CCCCCCCCCCCCCCCOC(=O)Oc1ccc(COP(=O)(OCc2ccc(OC(=O)CCCC)cc2)OP(=O)(O)OP(=O)(O)OC[C@@H]2C=C[C@H](n3cc(C)c(=O)[nH]c3=O)O2)cc1.N.N (stereo partly specified) | 3.08 | – | – | – | – | – | – | – | – |
| CCCCCCCCCCCC(=O)Oc1ccc(COP(=O)(O)OP(=O)(O)OP(=O)(O)OC[C@@H]2C=C[C@H](n3cc(C)c(=O)[nH]c3=O)O2)cc1.N.N.N | 19.2 | – | – | – | – | – | – | – | – |
| CCCCCCCCCCCCCCCCOC(=O)Oc1ccc(COP(=O)(OCc2ccc(OC(=O)CCCC)cc2)OP(=O)(O)OP(=O)(O)OC[C@@H]2C=C[C@H](n3cc(C)c(=O)[nH]c3=O)O2)cc1.N.N (stereo partly specified) | 3.08 | 120 | – | – | Metabolite_Detected | 96 | 222 | 21 | 656 |
| CCCCCCCCCCCCCCCCOC(=O)Oc1ccc(COP(=O)(O)OP(=O)(O)OP(=O)(O)OC[C@@H]2C=C[C@H](n3cc(C)c(=O)[nH]c3=O)O2)cc1.N.N.N | > 66.7 | 1460 | 290 | 500 | – | – | – | 61 | 122 |
| Cc1cn([C@H]2C=C[C@@H](COP(=O)(O)OP(=O)(O)OP(=O)(O)O)O2)c(=O)[nH]c1=O [STAVUDINE TRIPHOSPHATE] | > 20.8 | – | – | – | – | – | – | – | – |
| Cc1cn([C@H]2C=C[C@@H](CO)O2)c(=O)[nH]c1=O [STAVUDINE] | – | 31000 | – | – | – | – | – | > 50 | > 116 |

Continued, in another order:

| half-life [1] [days] | EC50 [2] [nM] | EC50 [5] [nM] | EC50 [6] [nM] | Drug metabolism [7] | half-life [8] [min] | half-life [9] [min] | SMILES | CC50 [3] [µM] | selectivity ratio [4] |
| --- | --- | --- | --- | --- | --- | --- | --- | --- | --- |
| 1.04 | 1760 | 40 | 73 | – | – | – | CCCCCCCCCOC(=O)Oc1ccc(COP(=O)(OCc2ccc(OC(=O)CC)cc2)OP(=O)(O)OP(=O)(O)OC[C@@H]2C=C[C@H](n3cc(C)c(=O)[nH]c3=O)O2)cc1.N.N (stereo partly specified) | 84 | 1150 |
| 2.75 | 640 | 130 | 61 | Metabolite_Detected | 26.4 | – | CCCCCCCCCCCCOC(=O)Oc1ccc(COP(=O)(OCc2ccc(OC(=O)CC)cc2)OP(=O)(O)OP(=O)(O)OC[C@@H]2C=C[C@H](n3cc(C)c(=O)[nH]c3=O)O2)cc1.N.N (stereo partly specified) | 33 | 541 |
| 4.46 | 1120 | 170 | 730 | Metabolite_Detected | 16.8 | – | CCCCCCCCCCCCOC(=O)Oc1ccc(COP(=O)(OCc2ccc(OC(=O)OCCCC)cc2)OP(=O)(O)OP(=O)(O)OC[C@@H]2C=C[C@H](n3cc(C)c(=O)[nH]c3=O)O2)cc1.N.N (stereo partly specified) | 54 | 74 |
| 3.08 | – | – | – | – | – | – | CCCCCCCCCCCCCCOC(=O)Oc1ccc(COP(=O)(OCc2ccc(OC(=O)CC)cc2)OP(=O)(O)OP(=O)(O)OC[C@@H]2C=C[C@H](n3cc(C)c(=O)[nH]c3=O)O2)cc1.N.N (stereo partly specified) | – | – |
| 3.38 | – | – | – | – | – | – | CCCCCCCCCCCCCCCCOC(=O)Oc1ccc(COP(=O)(OCc2ccc(OC(C)=O)cc2)OP(=O)(O)OP(=O)(O)OC[C@@H]2C=C[C@H](n3cc(C)c(=O)[nH]c3=O)O2)cc1.N.N (stereo partly specified) | – | – |
| 3.5 | 1750 | 240 | 570 | Metabolite_Detected | 30.6 | 56.4 | CCCCCCCCCCCCOC(=O)Oc1ccc(COP(=O)(OCc2ccc(OC(=O)OCC)cc2)OP(=O)(O)OP(=O)(O)OC[C@@H]2C=C[C@H](n3cc(C)c(=O)[nH]c3=O)O2)cc1.N.N (stereo partly specified) | 64 | 112 |
| 2.17 | – | – | – | – | – | – | CCCCCCCCCCCOC(=O)Oc1ccc(COP(=O)(OCc2ccc(OC(=O)CC)cc2)OP(=O)(O)OP(=O)(O)OC[C@@H]2C=C[C@H](n3cc(C)c(=O)[nH]c3=O)O2)cc1.N.N (stereo partly specified) | – | – |
| 3.12 | – | – | – | – | – | – | CCCCCCCCCCCCOC(=O)Oc1ccc(COP(=O)(OCc2ccc(OC(=O)CCC)cc2)OP(=O)(O)OP(=O)(O)OC[C@@H]2C=C[C@H](n3cc(C)c(=O)[nH]c3=O)O2)cc1.N.N (stereo partly specified) | – | – |
| 1.42 | – | – | – | – | – | – | CCCCCCCCCCOC(=O)Oc1ccc(COP(=O)(OCc2ccc(OC(=O)CC)cc2)OP(=O)(O)OP(=O)(O)OC[C@@H]2C=C[C@H](n3cc(C)c(=O)[nH]c3=O)O2)cc1.N.N (stereo partly specified) | – | – |
| 3.38 | 150 | 90 | 110 | – | – | – | CCCCCCCCCOC(=O)Oc1ccc(COP(=O)(OCc2ccc(OC(=O)CCCCCCCCC)cc2)OP(=O)(O)OP(=O)(O)OC[C@@H]2C=C[C@H](n3cc(C)c(=O)[nH]c3=O)O2)cc1.N.N (stereo partly specified) | 37 | 336 |
| 3.21 | – | – | – | – | – | – | CCCCCCCCCCCCCCCCOC(=O)Oc1ccc(COP(=O)(OCc2ccc(OC(=O)CC(C)C)cc2)OP(=O)(O)OP(=O)(O)OC[C@@H]2C=C[C@H](n3cc(C)c(=O)[nH]c3=O)O2)cc1.N.N (stereo partly specified) | – | – |
| 2.92 | – | – | – | – | – | – | CCCCCCCCCCCCOC(=O)Oc1ccc(COP(=O)(OCc2ccc(OC(=O)C(C)C)cc2)OP(=O)(O)OP(=O)(O)OC[C@@H]2C=C[C@H](n3cc(C)c(=O)[nH]c3=O)O2)cc1.N.N (stereo partly specified) | – | – |
| 3.62 | 73 | 17 | 40 | Metabolite_Detected | 10.2 | 72 | CCCCCCCCCCCCOC(=O)Oc1ccc(COP(=O)(OCc2ccc(OC(=O)CCCC)cc2)OP(=O)(O)OP(=O)(O)OC[C@@H]2C=C[C@H](n3cc(C)c(=O)[nH]c3=O)O2)cc1.N.N (stereo partly specified) | 27 | 675 |
